Assay outcomes as filed in PubChem BioAssay.
TAAR1 antag – human TAAR1 antagonism; Q96RJ0; CHO RD-HGA16 TAAR1, Fluo-8 calcium fluorescence, antagonist; 1.5% of 360,000 active; inhibition, % at 3 µM;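 active = inhibition above a per-plate cutoff, the mean inhibition of test compounds on that plate plus 3 SD, cut at about 49% in these data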;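 also: 0% = DMSO plus EC80 beta-PEA response and 100% = DMSO alone without agonist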
Target sequence (Q96RJ0 whole entry, looked up): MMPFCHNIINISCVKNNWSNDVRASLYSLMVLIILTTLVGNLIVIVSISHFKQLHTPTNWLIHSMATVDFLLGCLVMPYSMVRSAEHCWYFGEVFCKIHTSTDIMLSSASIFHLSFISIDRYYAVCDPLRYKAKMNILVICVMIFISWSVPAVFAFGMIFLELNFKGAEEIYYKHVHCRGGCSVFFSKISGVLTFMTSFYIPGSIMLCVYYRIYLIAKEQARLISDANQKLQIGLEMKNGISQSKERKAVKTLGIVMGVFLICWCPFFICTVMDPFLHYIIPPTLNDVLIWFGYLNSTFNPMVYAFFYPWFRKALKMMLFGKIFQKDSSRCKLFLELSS
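Material: CHO RD-HGA16 cells bearing hTAAR1; compound dosing: one-point dosing, 3 µM nominal final; schedule: dye loading 75 min at 37 °C, then 30 min room temperature; measured by: calcium fluorescence with Fluo-8; control set: vehicle and agonist controls; replication: n of 1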
TMEM16A inh – blocks the mouse calcium-activated chloride channel TMEM16A; 1.2% of 310,000 active; Q8BHY3; HEK293 TMEM16A/YFP iodide influx fluorescence, ionomycin; normalized B-score (activity score, 25-100; higher = stronger inhibition) at 10 µM;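 active = ratio plate-corrected score three or more library SD toward inhibition, starting fluorescence score within five deviations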;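 also: score derived from kinetic fluorescence span divided by baseline fluorescence per well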
CRFBP-R2 agonist – agonists of human CRF-binding protein/CRF-R2 receptor complex | HEK293 CRF-R2/CRF-BP, calcium dye fluorescence (FLIPR); percent of saturating CRF peptide response | activation, % at 13.2 µM | 0.46% of 350,000 active | AID 588473;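 active = activation of at least 50%, plus an integration ratio under a set limit after plate pattern correction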;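 also: plate controls were neutral control wells without compound for no effect and CRF at EC100 for full effect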
TAAR1 agonist – human TAAR1 agonism; Q96RJ0; CHO RD-HGA16 TAAR1, Fluo-8 calcium fluorescence; vehicle wells 0%, saturating PEA agonist 100%; activation, % at 3 µM; 0.99% of 360,000 active; AID 624467;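 active = activation above the mean activation of all test compounds in the run plus 3 SD, cut at about 38% in these data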
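Signal – calcium-sensitive Fluo-8 signal, excitation 470-495, emission 515-575 nm · System – RD-HGA16 (CHO) cells co-expressing Gα16 and hTAAR1 · Incubation – 17-24 h seeding, 75 min 37 °C dye, 30 min RT · Compound dosing – 3 µM single concentration · Repeats – no replicates (n 1)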
TMEM16A act – mouse TMEM16A channel activation, primary screen | AID 623877 | Q8BHY3 | B-score at 10 µM | HEK293 TMEM16A/YFP-H148Q/I152L, iodide quench fluorescence; active compounds read low | 0.3% of 340,000 active;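 active = fluorescence-ratio B-score plate-corrected deviation score at least 3 library SD below zero, with starting fluorescence score within 5 deviations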;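 also: channel opened by trigger with iodide after compound preincubation; score built on the fluorescence ratio of max minus min over baseline; more negative score means more quench and so TMEM16A activation or potentiation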
CRFBP-R2 block – antagonists of CRF-binding protein/CRF-R2 receptor complex | HEK293 CRF-R2/CRF-BP, CRF-induced calcium fluorescence | inhibition, % at 11.8 µM | 0.59% of 350,000 active;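 active = inhibition of the ligand-induced calcium signal above about 50% at the single tested concentration, limit read from the data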
Numbers without * were called inactive; i = inactive; / = no result shown. Most compounds without a hit are left out; they make up all but 3.9% or so of the library.

SMILES	TAAR1 antag	TMEM16A inh	CRFBP-R2 agonist	TAAR1 agonist	TMEM16A act	CRFBP-R2 block
O=C(Nc1ncc(Cc2ccc(SC(F)F)cc2)s1)c1ccccc1	31	i	5	44*	i	-52
CCC1(c2ccc(F)cc2)NC(=O)N(CC(=O)Nc2ccc(N3CCCCC3)cc2)C1=O (configuration not stated)	19	i	44	60*	i	-54
O=C(CCNS(=O)(=O)c1ccc(OC(F)(F)F)cc1)Nc1cccc(S(=O)(=O)N2CCCC2)c1	-1	/	-1	23	i	-8
CCN(c1ccccc1)S(=O)(=O)c1ccc(C(=O)N(C)Cc2cccs2)cc1	49*	/	0	11	i	0
O=C(CCN1C(=O)C2CCCCC2C1=O)Nc1nc(-c2ccccc2)cs1 (configuration not stated)	22	i	0	11	i	-4
COc1ccccc1S(=O)(=O)N1CCn2cccc2C1C (configuration not stated)	-16	/	2	0	i	103*
Cc1cccc(Oc2ccc(NC(=O)c3ccccc3C(=O)O)cc2)c1C	1	i	81*	0	i	19
C[C@@H]1CNC(=O)c2c(C(=O)NCc3ccc(CNC(=O)OC(C)(C)C)cc3)ncn21	0	/	-1	3	/	6
C#CCN1C(=O)S/C(=C/C=C/c2ccc(N(C)C)cc2)C1=O	34	i	85*	24	i	-150
CCC(C)(C)c1nnc(NC(=O)CCC2CCCCC2)s1	-10	i	3	-1	i	-47
COCCNC(=O)C1(C)CCCN(CCC(=O)c2ccc(Br)cc2)C1 (configuration not stated)	11	/	/	0	/	/
CCN=C1S/C(=C\c2cn(CC(=O)NCc3ccco3)c3ccccc23)C(=O)N1CC	49*	i	4	14	i	-8
O=C(CC1C(=O)NCCN1Cc1ccc(-c2ccccc2)cc1)NCCCn1ccnc1 (configuration not stated)	-7	i	-1	0	i	-4
O=C(c1ccccc1)c1ccc2nc(-c3ccc(NC(=O)c4ccccc4Br)cc3)[nH]c2c1	68*	i	1	12	i	12
CC(C)C[C@H](NC(=O)c1nc[nH]c1C(=O)NCC(=O)OC(C)(C)C)C(=O)OCc1ccccc1	2	i	4	-2	i	15
O=C(c1ccc(Oc2ccc([N+](=O)[O-])cc2)cc1)N1CCCCCC1	3	25*	-2	5	i	26
O=C(N/N=C/c1cc(Cl)cc(Cl)c1O)c1ccncc1	24	i	109*	20	-8.8*	-86
COc1ccccc1-c1cnc(C(O)c2ccc(C(C)(C)C)cc2)[nH]1 (configuration not stated)	-19	/	/	9	/	/
O=C(COC(=O)C1CCCN1C(=O)c1cccs1)c1ccccc1 (configuration not stated)	-4	i	0	-2	-14*	1
CN1C(=O)NC(c2cccc(F)c2)C2=C1CC(C)(C)CC2=O (configuration not stated)	-5	i	-1	2	i	-16
CCOP(=O)(OCC)C(Nc1ccc(OC)cc1)c1ccco1 (configuration not stated)	-13	i	-2	8	i	-2
CC(C)(C)OC(=O)NCCCCCNC(=O)c1nc[nH]c1C(=O)N1CCN(c2ccccc2)CC1	50*	/	-2	21	i	0
COc1ccc(NC(=O)c2cc(-c3ccncc3)nc3ccccc23)c(OC)c1	42	/	-4	12	i	1
CCc1cccc(NC(=O)Cc2ccc(OC)c(OC)c2)c1	-7	i	1	5	i	-7
NS(=O)(=O)c1ccc(NC(=O)COc2ccc(S(=O)(=O)N3CCCC3)cc2)cc1	-5	i	0	-1	i	-6
Fc1ccc(-[n+]2nc(Nc3ccccc3)sc2-c2c3ccccc3cc3ccccc23)cc1	25	i	-6	46*	i	-11
